IC50, Papp and CL data for 41 compounds are collected here from ChEMBL document CHEMBL1144458, “Aminothiazole inhibitors of HCV RNA polymerase” (Bioorg Med Chem Lett, 2005).

The structures appear in SMILES notation.

Cytochrome P450 3A4, sequence (P08684 whole entry): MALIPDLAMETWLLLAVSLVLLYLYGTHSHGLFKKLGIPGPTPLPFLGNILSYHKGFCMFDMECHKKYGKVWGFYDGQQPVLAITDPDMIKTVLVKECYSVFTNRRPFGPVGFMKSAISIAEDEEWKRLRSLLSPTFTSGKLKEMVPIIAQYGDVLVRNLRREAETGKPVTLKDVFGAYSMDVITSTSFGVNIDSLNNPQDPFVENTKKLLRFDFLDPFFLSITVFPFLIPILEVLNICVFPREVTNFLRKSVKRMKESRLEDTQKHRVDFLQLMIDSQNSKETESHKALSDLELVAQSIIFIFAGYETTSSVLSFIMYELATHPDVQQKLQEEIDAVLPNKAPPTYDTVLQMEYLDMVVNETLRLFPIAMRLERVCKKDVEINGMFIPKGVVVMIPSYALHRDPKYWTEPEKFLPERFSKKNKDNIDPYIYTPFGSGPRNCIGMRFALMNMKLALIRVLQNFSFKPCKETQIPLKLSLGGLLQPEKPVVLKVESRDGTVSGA

The target of one data set is Cytochrome P450 2D6 (Homo sapiens, UniProt P10635). Nature of the data set: Inhibitory concentration against Cytochrome P450 2D6. It is filed as ADME.
Cytochrome P450 2D6, sequence (P10635 whole entry): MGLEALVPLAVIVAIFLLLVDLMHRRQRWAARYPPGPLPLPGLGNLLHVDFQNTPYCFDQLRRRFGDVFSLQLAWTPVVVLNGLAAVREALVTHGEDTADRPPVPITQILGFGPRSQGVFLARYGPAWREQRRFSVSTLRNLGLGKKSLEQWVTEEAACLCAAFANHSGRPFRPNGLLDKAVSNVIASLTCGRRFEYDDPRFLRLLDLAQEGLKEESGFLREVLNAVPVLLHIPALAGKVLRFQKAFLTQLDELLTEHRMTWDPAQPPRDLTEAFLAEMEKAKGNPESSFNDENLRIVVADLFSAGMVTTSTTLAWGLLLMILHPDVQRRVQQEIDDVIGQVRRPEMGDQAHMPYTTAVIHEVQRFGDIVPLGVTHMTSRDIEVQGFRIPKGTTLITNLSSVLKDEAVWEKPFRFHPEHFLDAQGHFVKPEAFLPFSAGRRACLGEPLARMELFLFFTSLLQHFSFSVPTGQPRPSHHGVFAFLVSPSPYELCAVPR
Conditions: not given
Compound `O=C(O)c1cnc(N(C(=O)c2ccc(OCc3cccc(C(F)(F)F)c3)cc2)C2CCCCC2)s1` came in with an IC50 greater than 30 µM.

A further data set concerns the target Cytochrome P450 3A4 (Homo sapiens, UniProt P08684). Nature of the data set: Inhibitory concentration against Cytochrome P450 3A4. It is filed as ADME.
Conditions: not given
Compound `O=C(O)c1cnc(N(C(=O)c2ccc(OCc3cccc(C(F)(F)F)c3)cc2)C2CCCCC2)s1` yielded an IC50 greater than 30 µM.

For another data set, the target named is RNA-directed RNA polymerase (Hepacivirus hominis, UniProt O39930). Nature of the data set: Inhibitory concentration against RNA dependent RNA polymerase nonstructural protein 5B of hepatitis C virus.
RNA-directed RNA polymerase, sequence (O39930 whole entry): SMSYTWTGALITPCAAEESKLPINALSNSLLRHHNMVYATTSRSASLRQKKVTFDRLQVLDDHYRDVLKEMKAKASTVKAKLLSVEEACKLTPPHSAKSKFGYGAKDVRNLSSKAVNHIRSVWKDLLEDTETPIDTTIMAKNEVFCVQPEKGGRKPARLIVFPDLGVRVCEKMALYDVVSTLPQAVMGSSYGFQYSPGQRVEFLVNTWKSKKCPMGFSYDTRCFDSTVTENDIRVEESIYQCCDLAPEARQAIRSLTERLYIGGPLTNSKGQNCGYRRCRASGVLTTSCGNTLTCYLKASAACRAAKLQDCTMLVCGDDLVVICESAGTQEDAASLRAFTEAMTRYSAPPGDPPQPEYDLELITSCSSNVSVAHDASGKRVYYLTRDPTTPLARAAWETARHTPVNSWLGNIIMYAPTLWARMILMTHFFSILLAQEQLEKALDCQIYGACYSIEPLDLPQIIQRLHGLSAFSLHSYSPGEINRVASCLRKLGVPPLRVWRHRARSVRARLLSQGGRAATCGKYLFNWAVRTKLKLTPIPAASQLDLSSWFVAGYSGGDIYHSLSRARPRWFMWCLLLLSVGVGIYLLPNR
Conditions: not given
An outline of the steps: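 HCV NS5B D55 construct (6 nM), scintillation proximity assay: biotinylated oligoG12/polyC template-primer with GTP plus [3H]-GTP, in 20 mM HEPES pH 7.3, 7.5 mM DTT, 10 mM MgCl2, 60 mM NaCl, BSA, and RNasin, for 50 min at room temperature. Stopped with streptavidin SPA beads plus 100 mM EDTA; incorporated label counted. IC50 from single experiments over 11 serial 2-fold dilutions.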
Consider `C[C@@H]1CCCC[C@H]1N(C(=O)c1ccc(Oc2ccccc2)cc1)c1nc(C(=O)O)cs1` (stereo in doubt; cis), for which the IC50 came to 7.6 µM.

For `COc1ccccc1Oc1ccc(C(=O)N(c2ncc(C(=O)O)s2)C2CCCCC2)cc1`, the IC50 amounted to 8.5 µM.

The compound `CC(C)(C)[C@H]1CC[C@H](N(C(=O)c2ccc(Oc3ccccc3)cc2)c2ncc(C(=O)O)s2)CC1` (stereo in doubt; trans) had an IC50 of 6 µM. This IC50 and that of the compound before are within 1.5-fold of each other.

`C[C@@H]1CCCC[C@H]1N(C(=O)c1ccc(Oc2ccccc2)cc1)c1nc(C(=O)O)cs1` (stereo in doubt; trans) showed an IC50 of 11 µM.

As for `COc1cccc(Oc2ccc(C(=O)N(c3ncc(C(=O)O)s3)C3CCCCC3)cc2)c1`, half-maximal inhibition (IC50) was put at 3.1 µM.

`CC(C)(C)[C@H]1CC[C@@H](N(C(=O)c2ccc(Oc3ccccc3)cc2)c2nc(C(=O)O)cs2)CC1` (stereo in doubt; trans) yielded an IC50 of 4.7 µM.

Compound `CC(C)N(C(=O)c1ccc(Oc2ccccc2)cc1)c1nc(C(=O)O)cs1` showed a half-maximal inhibitory concentration (IC50) greater than 50 µM.

For the compound `C[C@H]1CC[C@@H](N(C(=O)c2ccc(Oc3ccccc3)cc2)c2nc(C(=O)O)cs2)CC1` (stereo in doubt; cis), the IC50 turned out to be 5.7 µM. That is a single-digit micromolar value.

The compound `O=C(O)c1cnc(N(C(=O)c2ccc(Oc3cccc(C(F)(F)F)c3)cc2)C2CCCCC2)s1` yielded an IC50 of 4.4 µM.

With `O=C(O)c1cnc(N(C(=O)c2ccc(OCc3ccccc3)cc2)C2CCCCC2)s1`, inhibition was half-maximal at 6.5 µM (IC50). The IC50 values of the last two compounds are within 1.5-fold of each other.

For the compound `O=C(O)c1cnc(N(C(=O)c2ccc(OCc3cccc(C(F)(F)F)c3)cc2)C2CCCCC2)s1`, the IC50 worked out at 1.4 µM. Compared with the last compound, the IC50 is about 4.6-fold lower.

`O=C(O)c1cnc(N(C(=O)c2ccc(Oc3cccc(Cl)c3)cc2)C2CCCCC2)s1`: half-maximal inhibition (IC50) was put at 2.8 µM.

`O=C(O)c1cnc(N(C(=O)c2ccc(Oc3ccc(Cl)cc3)cc2)C2CCCCC2)s1` displayed an IC50 of 4.2 µM.

In turn, `O=C(Nc1ncc(C(=O)O)s1)c1ccc(Oc2ccccc2)cc1` returned an IC50 greater than 50 µM.

The compound `C[C@H]1CC[C@H](N(C(=O)c2ccc(Oc3ccccc3)cc2)c2ncc(C(=O)O)s2)CC1` (stereo in doubt; trans) registered an IC50 of 5 µM. In other words, the single-digit micromolar range.

`CC(C)N(C(=O)c1ccc(Oc2ccccc2)cc1)c1ncc(C(=O)O)s1` yielded an IC50 greater than 50 µM.

`COc1cccc(COc2ccc(C(=O)N(c3ncc(C(=O)O)s3)C3CCCCC3)cc2)c1` came in with an IC50 of 3.2 µM.

Take `COc1ccc(Oc2ccc(C(=O)N(c3ncc(C(=O)O)s3)C3CCCCC3)cc2)cc1OC`: the IC50 is 3.5 µM. The IC50 values of the last two compounds are within 1.5-fold of each other.

On to `C[C@H]1CC[C@H](N(C(=O)c2ccc(Oc3ccccc3)cc2)c2ncc(C(=O)O)s2)CC1` (stereo in doubt; cis), for which the IC50 is 6.6 µM.

The compound `COc1ccccc1COc1ccc(C(=O)N(c2ncc(C(=O)O)s2)C2CCCCC2)cc1` yielded an IC50 of 8.5 µM. The IC50 values of the last two compounds are within 1.5-fold of each other.

As to `O=C(O)c1cnc(N(C(=O)c2ccc(OCc3ccc(F)cc3)cc2)C2CCCCC2)s1`, half-maximal inhibition (IC50) required 3.9 µM.

Regarding `C[C@H]1CCCC[C@@H]1N(C(=O)c1ccc(Oc2ccccc2)cc1)c1ncc(C(=O)O)s1` (single isomer, unassigned; cis), 6.1 µM corresponded to half-maximal inhibition (IC50).

The compound `C[C@H]1CC[C@@H](N(C(=O)c2ccc(Oc3ccccc3)cc2)c2nc(C(=O)O)cs2)CC1` (stereo in doubt; trans) yielded an IC50 of 5.4 µM.

Turning to `CC(C)(C)[C@H]1CC[C@@H](N(C(=O)c2ccc(Oc3ccccc3)cc2)c2nc(C(=O)O)cs2)CC1` (stereo in doubt; cis), the IC50 came out at 2.8 µM. Against the preceding compound, the IC50 is about 1.9-fold lower.

With `O=C(O)c1cnc(N(C(=O)c2ccc(OCc3cccc(F)c3)cc2)C2CCCCC2)s1`, the midpoint of inhibition, the IC50, lay at 6.5 µM.

`O=C(O)c1cnc(N(C(=O)c2ccc(Oc3ccccc3)cc2)C2CCSCC2)s1`: the IC50 worked out at 13 µM.

Regarding `O=C(O)c1cnc(N(C(=O)c2ccc(Oc3ccccc3)cc2)C2CCS(=O)(=O)CC2)s1`, the IC50 is greater than 50 µM.

On to `CC(C)(C)[C@H]1CC[C@H](N(C(=O)c2ccc(Oc3ccccc3)cc2)c2ncc(C(=O)O)s2)CC1` (stereo in doubt; cis), for which the IC50 came out at 3.4 µM.

For the compound `O=C(O)c1cnc(N(C(=O)c2ccc(OCc3ccccc3C(F)(F)F)cc2)C2CCCCC2)s1`, the midpoint of inhibition, the IC50, lay at 5.1 µM.

With `O=C(O)c1cnc(N(C(=O)c2ccc(Oc3ccccc3)cc2)C2CCCCC2)s1`, the IC50 amounted to 7 µM. This IC50 and that of the compound before are within 1.5-fold of each other.

Compound `O=C(O)c1cnc(N(C(=O)c2ccc(Oc3cccc(OC(F)(F)F)c3)cc2)C2CCCCC2)s1` displayed an IC50 of 5.2 µM.

Consider `O=C(O)c1csc(N(C(=O)c2ccc(Oc3ccccc3)cc2)C2CCCCC2)n1`, for which the IC50 was 10 µM. This IC50 lies about 1.9-fold higher than the previous one.

In the case of `O=C(O)c1cnc(N(C(=O)c2ccc(OCc3cccs3)cc2)C2CCCCC2)s1`, the IC50 was 7 µM.

Regarding `C[C@@H]1C[C@@H](N(C(=O)c2ccc(Oc3ccccc3)cc2)c2ncc(C(=O)O)s2)CC(C)(C)C1` (single isomer, unassigned), the midpoint of inhibition, the IC50, lay at 6 µM.

Compound `O=C(O)c1cnc(N(C(=O)c2ccc(OC3CCCCC3)cc2)C2CCCCC2)s1` showed an IC50 of 5.5 µM.

Compound `C[C@H]1CCCC[C@@H]1N(C(=O)c1ccc(Oc2ccccc2)cc1)c1ncc(C(=O)O)s1` (single isomer, unassigned; trans) returned an IC50 of 9.4 µM.

`O=C(O)c1cnc(N(C(=O)c2ccc(Oc3ccc(Cl)c(Cl)c3)cc2)C2CCCCC2)s1`: the IC50 was 2.6 µM.

With `O=C(Nc1nc(C(=O)O)cs1)c1ccc(Oc2ccccc2)cc1`, the IC50 is greater than 50 µM.

Turning to `O=C(O)c1cnc(N(C(=O)c2ccc(OCc3ccccc3F)cc2)C2CCCCC2)s1`, it took 4 µM to reach half-maximal inhibition (IC50).

`O=C(O)c1cnc(N(C(=O)c2ccc(OCc3ccccn3)cc2)C2CCCCC2)s1` displayed an IC50 of 15 µM. This IC50 lies about 3.8-fold higher than the previous one.

`C[C@@H]1C[C@@H](N(C(=O)c2ccc(Oc3ccccc3)cc2)c2nc(C(=O)O)cs2)CC(C)(C)C1` (single isomer, unassigned): the IC50 came to 5.5 µM. Compared with the last compound, the IC50 is about 2.7-fold lower.

System in the next data set: not listed separately
Nature of the data set: Permeability determined in Caco-2 experiment. It is filed as ADME. To be noted: human, read-out: Permeability. (In general: Caco-2 monolayers are a common model of the intestinal barrier.)
Take `O=C(O)c1cnc(N(C(=O)c2ccc(OCc3cccc(C(F)(F)F)c3)cc2)C2CCCCC2)s1`: the Papp was 14.7 ×10⁻⁶ cm/s.

System in a further data set: not listed separately
Nature of the data set: Clearance rate from human hepatocytes. It is filed as ADME, Liver, Hepatocyte.
Conditions: not given
Compound `O=C(O)c1cnc(N(C(=O)c2ccc(OCc3cccc(C(F)(F)F)c3)cc2)C2CCCCC2)s1` had a CL of 5 lL/min/million.

Usually IC50 stands for the midpoint of a concentration-inhibition curve.
